What was measured:
[1] = test system: breast cancer cells; conditions: Supplemental Figure 3B; others and own data
[2] = test system: MDA-MB-231 tumors; type: in vivo, NSG mice; conditions: eribulin 0.1 mg/kg i.v.; POL5551 20 mg/kg s.c. b.i.d.; Figure 5A–C
[3] = test system: MDA-MB-231 tumors; experiment: Eribulin dose ranging in mice bearing MDA-MB-231 tumors; type: in vivo
Method in brief: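 Female NSG mice, 6–8 weeks old, were inoculated with 5×10⁵ MDA-MB-231 cells in Matrigel into the #9 mammary fat pad to form orthotopic tumours. Eribulin was diluted in saline and given i.v. once a week, at 0.1 mg/kg for primary fat-pad therapy. Vehicle controls received saline. Weight change is reported as mean and range.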

Row | Compound | SDF-1 mediated migration of breast cancer cells [1] | Primary MFP tumor growth [2] | Primary breast tumor reduction ([3]; eribulin 0.1 mg/kg single-agent, Supplemental Figure 5F) | Mice survival ([3]; eribulin dose ranging, Supplemental Figure 5D) | Treatment associated weight loss ([3]; high dose of eribulin (>0.5 mg/kg), Supplemental Figure 5E)
1 | c1cc(CN2CCCNCCNCCCNCC2)ccc1CN1CCCNCCNCCCNCC1 [AMD3100] | can block SDF-1 mediated migration of breast cancer cells |  |  |  | 
2 | C=C1C[C@@H]2CC[C@@]34C[C@H]5O[C@H]6[C@@H](O3)[C@H]3O[C@H](CC[C@@H]3O[C@H]6[C@H]5O4)CC(=O)C[C@@H]3[C@@H](OC)[C@@H](C[C@H](O)CN)O[C@H]3C[C@H]3O[C@@H](CC[C@@H]1O2)C[C@@H](C)C3=C [eribulin, Eribulin] |  | decreased primary tumor growth rate | 50% | prolonged mice survival in a dose-dependent manner | greater treatment associated weight loss

— paper PMC4784694 (Molecular cancer therapeutics, 2015)
